Assay results from ChEMBL document CHEMBL3271940, “Monoquaternary neuromuscular blocking agents based on 1-tetralone and 1-indanone” (J Med Chem, 1976).

Key:
Felis catus [1] = species: Felis catus; test: Neuromuscular blocking activity in cat assessed as time duration of action of blockade of tibialis muscle twitches at ED50; type: functional
[2] = Dissociation constant, pKa of the compound in water; type: physicochemical
Felis catus [3] = species: Felis catus; test: Neuromuscular blocking activity in cat assessed as blockade of tibialis muscle twitches; type: functional
In short: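 The reported value is the dose that produced 50% blockade of muscle twitches, given ± standard error together with the number of determinations.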

| SMILES | Time (Felis catus [1]) [min] | pKa [2] | ED50 (Felis catus [3]) [µmol/kg] |
| --- | --- | --- | --- |
| C[N+](C)(C)c1ccc2c(c1)CCC/C2=N\N.[I-] | 5.2 | 2.5 | 0.16 |
| C[N+](C)(C)CCOC(=O)CCC(=O)OCC[N+](C)(C)C.[Cl-].[Cl-] [SUCCINYLCHOLINE CHLORIDE] | 4.4 | – | 0.1 |
| C[N+](C)(C)c1cccc2c1CCC/C2=N\N.Cc1ccc(S(=O)(=O)[O-])cc1 | – | – | > 10 |
| CN(C)/N=C1\CCCc2cc([N+](C)(C)C)ccc21.[I-] | – | – | > 10 |
| C[N+](C)(C)c1cccc2c1CC/C2=N\N.[I-] | – | – | > 10 |
| C[N+](C)(C)c1ccc2c(c1)/C(=N/N)CCC2.[I-] | – | – | > 10 |
| C[N+](C)(C)c1ccc2c(c1)CC/C2=N\N.[I-] | 10 | – | 0.44 |
| C[N+](C)(C)c1ccc2c(c1)/C(=N/N)CC2.[I-] | 17.1 | – | 3.98 |
